Test results reported in ChEMBL document CHEMBL3769342, “Supramolecular Inhibition of Neurodegeneration by a Synthetic Receptor” (ACS Med Chem Lett, 2015).
Calls of active or inactive are those of the source. No cut-off for these calls is given here.

How the values were obtained:
[1] = Binding affinity to MPTP at 0.5 equivalents of compound by 1H NMR analysis
[2] = Binding affinity to MPTP assessed as upfield shift resonance at 1.2 equivalents of compound by 1H NMR analysis
[3] = Binding affinity to MPP+ assessed as upfield shift resonance at 1.2 equivalents of compound by 1H NMR analysis
[4] = Binding affinity to MPTP in PBS buffer solution at pH 7.4 by UV-vis titration method
Summary of the method: (§1)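 UV-vis titration in 0.01 M PBS, pH 7.4: host added in increasing amounts to the guest solution. Guest absorbance followed at 242 nm, plotted against host concentration and fitted by nonlinear least squares to a 1:1 model to give Ka.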

[5] = Binding affinity to MPP+ in PBS buffer solution at pH 7.4 by UV-vis titration method; summary of the method: as §1
[6] = Binding affinity to MPTP by ESI-MS analysis
[7] = Binding affinity to MPP+ by ESI-MS analysis
Danio rerio [8] = species: Danio rerio; assay: Neuroprotective activity against MPTP-induced tyrosine hydroxylase deficiency in zebrafish larval brain assessed as tyrosine hydroxylase viability in neuron at 100 uM after 48 hrs by immunofluorescence assay (reference value: 49.93 +/- 5.26%); format: functional
Danio rerio [9] = species: Danio rerio; assay: Neurotoxicity in zebrafish model of MPTP-induced tyrosine hydroxylase defeciency assessed as phenotypic changes at 100 uM after 48 hrs by immunofluorescence assay; format: organism-based; details: in vivo
[10] = Neurotoxicity in zebrafish larvae assessed as tyrosine hydroxylase viability in neuron at 100 uM after 48 hrs by immunofluorescence assay relative to control; format: organism-based, Danio rerio; details: tyrosine hydroxylase-positive neurons, read-out: Activity
Danio rerio [11] = species: Danio rerio; assay: Neuroprotective activity against MPTP-induced locomotion defeciency in zebrafish larvae assessed as swimming distance at 100 uM incubated for 5 days measured for 45 mins by automated video tracking system based method (reference value: 1368.76 +/- 404.62 cm); format: functional
Danio rerio [12] = species: Danio rerio; assay: Neurotoxicity in zebrafish larvae assessed as swimming distance at 100 uM incubated for 5 days measured for 45 mins by automated video tracking system based method (reference value: 3773.21 +/- 386.24 cm); format: ADME, organism-based; details: in vivo

- Activity [1]: Active
- Activity [2]: < 1 ppm
- Activity [3]: Active
- Ka [4]: 4.8 ×10⁴ /M
- Ka [5]: 1.05 ×10⁵ /M
- Activity [6]: Active
- Activity [7]: Active
SMILES: O=C1N2CN3C(=O)N4CN5C(=O)N6CN7C(=O)N8CN9C(=O)N%10CN%11C(=O)N%12CN%13C(=O)N%14CN1[C@H]1[C@@H]2N2CN%15C(=O)N(CN%16C(=O)N(CN%17C(=O)N(CN%18C(=O)N(CN%19C(=O)N(CN%20C(=O)N(CN1C2=O)[C@H]%14[C@@H]%20%13)[C@H]%12[C@@H]%19%11)[C@H]%10[C@@H]%189)[C@H]8[C@@H]%177)[C@H]6[C@@H]%165)[C@H]4[C@@H]%153
- Activity (Danio rerio [8]): 79.44%
- Activity (Danio rerio [9]): Non-toxic
- viability at 48 h, 100 µM [10]: 91%
- Activity (Danio rerio [11]): 3487.02 cm
- Activity (Danio rerio [12]): 4167.89 cm
